Values without a mark were called inactive. Results filed as inconclusive are left out. Calls of active or inactive are those of the source.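 The calls were made as follows, unless noted: active = cell viability at or below a set limit in both duplicate runs, the limit being the all-compound median minus 4 SD (cut at about 23% in these data, passing the limit was not always enough); inconclusive = no clear call, values can overlap the other calls; inactive = the rest.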

Usually viability stands for a read-out of living cells in per cent, often relative to untreated cells. The term inhibition denotes the percentage by which the read-out fell short of the control.

Assay [1] can be described thus: S. cerevisiae growth inhibition in permissive medium (OD615), pilot counter-assay for S. cerevisiae lifespan shortening project, permissive growth control (AID 705;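 active = growth inhibition above 25% in both replicates, a cutoff set 3 SD above the mean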). As to conditions: OD615, 24 h, at 10 µM, active compounds read high. The method in brief:
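assay system = Saccharomyces cerevisiae strain carrying genetically modified DeaD replicative-lifespan system | medium = SC raffinose/galactose permissive medium | dosing = 10 µM single dose, 0.25% DMSO | schedule = 24 h compound exposure at 30 °C after 4 h pre-growth | measured by = OD at 615 nm | read-out basis = growth inhibition from lowered OD615 after 24 h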

Assay [2] is described as follows: S. cerevisiae growth inhibition in restrictive medium, OD615, pilot screen, restrictive growth control, yeast lifespan reduction project (AID 706;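 active = growth inhibition above a set limit, 3 SD over mean compound inhibition, in both replicates, cut at about 43% in these data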;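 also: modified DeaD lifespan yeast strain shifted to restrictive glucose medium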). The following applies: OD615, 48 h, at 10 µM, active compounds read high. The method in brief:
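Buffer or medium: CSMM-D glucose medium. Material: genetically modified Saccharomyces cerevisiae, DeaD replicative lifespan assay strain. Times: 48 h compound exposure at 30 °C. Measured by: optical density at 615 nm.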

The nature of assay [3]: doxorubicin toxicity protection in MRP-1 cells – H69AR cells, CellTiter-Glo, duplicate, MRP-1 activator project, pilot screen (AID 807;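 active = viability increase at or above a cutoff of the median across tested compounds plus 3 SD, cut at about 8.5% in these data, passing the limit was not always enough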;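 also: compound pretreatment 18-22 h then 72 h combined with doxorubicin; 0% = doxorubicin alone and 100% = vehicle without doxorubicin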). As to conditions: H69AR viability with doxorubicin, CellTiter-Glo luminescence; at 10 µM; active compounds read high. (In general: In ATP-based viability assays light output follows the ATP content of the culture.)
Assay [4] is described as follows: viability of HCT116 without oncogenic beta-catenin – human colon tumor cells, pilot screen (AID 823).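 Also: 0% = wells killed by 20 µM Hyamine and 100% = untreated DMSO cell wells.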 As to conditions: HCT116 beta-catenin knockout viability, CellTiter-Glo, 60 h; at 10 µM; active compounds read low.
A short description of assay [5]: RAM pathway blockade in budding yeast – dse1pr::URA3 reporter, 5-FOA selection, pilot screen (AID 869;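 active = inhibition over a set limit, the all-compound mean plus 3 SD, in both replicate runs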;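 also: 0% = DMSO wells with no growth and 100% = 10 µM 1-NA-PP1 with full growth; RAM network block rescues cells from 5-FOA so hits raise OD615 growth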). As to conditions: S. cerevisiae dse1pr::URA3 5-FOA growth, OD615, 2 d; at 10 µM; active compounds read high; strain carries analog-sensitive mutant Cbk1 kinase.
Assay [6] can be described thus: RAM signaling pathway blockade in yeast – S. cerevisiae, Pdr1DBD-CYC8 efflux-inhibited sensitized strain, primary screen (AID 1298;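 active = RAM network inhibition above 8.4% in each of two replicates, 3 SD over the compound average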;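 also: 0% = DMSO untreated cells without growth and 100% = 10 µM 1-NA-PP1 full growth; higher means more yeast growth rescued from 5-FOA killing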). The following applies: S. cerevisiae cbk1-as DSE1-URA3 strain, 5-FOA growth OD615, 2 d; at 50 µM; active compounds read high.

For the molecule `CCOC(=O)C1CCN(C(=O)c2ccc(NC(=O)C3CCCO3)cc2)CC1` (stereo not given), the growth inhibition in assay [1] was -14.9%; in assay [2], -7.09%. Also, the viability increase in assay [3] is -2.64%. In addition, the viability in assay [4] was 88.8%. Further, the inhibition in assay [5] was 1.09%. Further, in assay [6], the RAM network inhibition was 3.28%.
Consider `COc1ccc(-c2cc3ccccc3n2CC(O)Cn2nc(C)cc2C)cc1` (stereo not given), for which the growth inhibition in assay [1] is -6.15%; in assay [2] it was 12.6%. Also, the viability increase in assay [3] was -4.13%. Besides, the viability in assay [4] is 69.5%. Further, the inhibition in assay [5] is 0.2%. The RAM network inhibition in assay [6] is 7.69%.
As for `O=C(c1ccco1)N1CCN(C(=O)C2Cc3ccccc3CN2S(=O)(=O)c2ccc(F)cc2)CC1` (stereo not given), the growth inhibition is -12.6% in assay [1] and -9.61% in assay [2]. Further, the viability increase in assay [3] was -4.67%. The viability in assay [4] was 97.2%. In assay [5], the inhibition is 3.29%. The RAM network inhibition in assay [6] was 7.28%.
Consider `CC1(C)Cc2c(sc3c2c(=N)n(Cc2ccco2)c(=O)n3Cc2ccc(F)cc2)CO1`, for which the growth inhibition is -14.4% in assay [1] and -4.37% in assay [2]. Further, the viability increase in assay [3] is -6.4%. Further, in assay [4], the viability was 56.5%. In assay [5], the inhibition is 1.44%. For the same molecule, the RAM network inhibition in assay [6] was 6.85%.
In the case of `CSc1nc2ccc(NC(=O)C3CC(=O)N(Cc4ccco4)C3)cc2s1` (stereo not given), the growth inhibition is 4.86% in assay [1] and -2.38% in assay [2]. Moreover, the viability increase in assay [3] is -5.77%. The viability in assay [4] is 97.4%. The inhibition in assay [5] was 1.02%. In addition, the RAM network inhibition in assay [6] is 0.88%.
As for `O=C(CCCOc1ccccc1)Nc1nnc(C2CCCO2)s1` (stereo not given), the growth inhibition in assay [1] is -23.6%; in assay [2] it was -3.93%. For the same molecule, the viability increase in assay [3] is -2.89%. In addition, the viability in assay [4] was 102%. The inhibition in assay [5] is 3.7%. Besides, the RAM network inhibition in assay [6] was 8.72%.
As for `CCN1CCN(c2nc(SC)nc3sc4c(c23)CC(C)(C)OC4)CC1`, the figures for the growth inhibition in assay [1] and in assay [2] were -15.9% and -8.5%, respectively. Also, the viability increase in assay [3] is -5.96%. Besides, the viability in assay [4] was 66.9%. Further, the inhibition in assay [5] was 1.39%. In assay [6], the RAM network inhibition is 2.09%.
Consider `Cc1ccc(C)c(NC(=O)CSc2nnc(-c3ccncc3)n2N)c1`, for which the growth inhibition was 5.02% in assay [1] and -0.075% in assay [2]. In addition, the viability increase in assay [3] was -4.65%. Moreover, in assay [4], the viability was 103%. For the same molecule, the inhibition in assay [5] was 0.06%. In addition, the RAM network inhibition in assay [6] is -0.98%.
With `COCCCNC(=O)c1cc2c(=O)n(C)c3ccccc3c2n1C`, the growth inhibition in assay [1] is -7.96%; in assay [2], -5.92%. Besides, the viability increase in assay [3] is -7.13%. Further, the viability in assay [4] was 36.5%. In assay [5], the inhibition is 0.345%. The RAM network inhibition in assay [6] was 4.4%.
`CC(C)OCCCNC(=O)c1ccc(NC(=O)C2CCCO2)cc1` (stereo not given): the growth inhibition in assay [1] is -12.9%; in assay [2], -8.97%. Moreover, the viability increase in assay [3] is -1.08%. The viability in assay [4] is 99.9%. For the same molecule, the inhibition in assay [5] was 1.57%. Besides, the RAM network inhibition in assay [6] is 1.15%.
Regarding `O=C(OCC(=O)N1CCN(C(=O)c2ccco2)CC1)C1=COCCO1`, the growth inhibition in assay [1] is -9.26%; in assay [2], -5.99%. In addition, in assay [3], the viability increase was -3.83%. In addition, the viability in assay [4] is 105%. The inhibition in assay [5] was 2.21%. Also, the RAM network inhibition in assay [6] is 3.69%.
Consider `CCOC(=O)c1c(NC(=O)c2ccc(Cl)s2)sc(C)c1C`, for which the values for the growth inhibition in assay [1] and in assay [2] were -6.9% and -11.2%, respectively. Further, the viability increase in assay [3] is -8.89%. Also, the viability in assay [4] is 12.6% (active). The inhibition in assay [5] was 2.4%. Besides, the RAM network inhibition in assay [6] was 5.6%.
On to `CC1Cc2ccccc2N1C(=O)CCS(=O)(=O)c1cccc2nonc12` (stereo not given), for which the growth inhibition in assay [1] is 8.09%; in assay [2], 10.7%. The viability increase in assay [3] was -6.45%. The viability in assay [4] was 85.7%. Further, the inhibition in assay [5] is 0.56%. Moreover, the RAM network inhibition in assay [6] was 3.48%.
Turning to `CC1CCN(C(=O)CSc2nc(N)c3c4c(sc3n2)CN(C)CC4)CC1`, the growth inhibition in assay [1] is -10.2%; in assay [2], 12.6%. Further, the viability increase in assay [3] was -3.86%. For the same molecule, in assay [4], the viability is 102%. Moreover, the inhibition in assay [5] was 0.905%. Further, in assay [6], the RAM network inhibition was 2.24%.
`COC(=O)c1cn(NC(=O)c2cnccn2)c(=O)c2ccccc12`: the results for the growth inhibition in assay [1] and in assay [2] were -5.4% and 16.9%, respectively. Further, the viability increase in assay [3] is 2.86%. Also, the viability in assay [4] is 27.8%. Further, the inhibition in assay [5] was 1.15%. In addition, the RAM network inhibition in assay [6] is -0.31%.
Turning to `N#Cc1c(N)nc2c(c1-c1ccc3c(c1)OCO3)CCCCCC2`, the growth inhibition in assay [1] is -18%; in assay [2], -4.1%. Further, in assay [3], the viability increase is -5.55%. In assay [4], the viability was 84.8%. Also, in assay [5], the inhibition is 2.68%. Further, the RAM network inhibition in assay [6] is 6.96%.
Turning to `COCC(=O)NC(C)c1nc2ccccc2[nH]1` (stereo not given), the results for the growth inhibition in assay [1] and in assay [2] were -27.6% and -2.47%, respectively. Moreover, the viability increase in assay [3] was -1.7%. Besides, in assay [4], the viability was 91.9%. Besides, the inhibition in assay [5] was 0.975%. For the same molecule, the RAM network inhibition in assay [6] is 3.95%.
As to `CCOC(=O)/C=c1\sc2n(c1=O)CCN=2`, the growth inhibition is -0.765% in assay [1] and -2% in assay [2]. Besides, in assay [3], the viability increase is -3.32%. The viability in assay [4] is 91.9%. Moreover, the inhibition in assay [5] is 1.44%. The RAM network inhibition in assay [6] is 2.73%.
Regarding `CC1(C)Cc2nc3sc4c(=O)n(CC(=O)NCc5ccco5)cnc4c3cc2CO1`, the figures for the growth inhibition in assay [1] and in assay [2] were -8.59% and 7.79%, respectively. Also, in assay [3], the viability increase was -5.22%. Moreover, in assay [4], the viability was 40.5%. For the same molecule, the inhibition in assay [5] is 0.68%. Also, the RAM network inhibition in assay [6] was 4.21%.
Take `OCCN1CCN(c2ncnc3c2sc2nc(N4CCOCC4)c4c(c23)CCC4)CC1`: the growth inhibition in assay [1] was -16.4%; in assay [2], -3.42%. In addition, in assay [3], the viability increase was -7.68%. For the same molecule, the viability in assay [4] was 55.3%. Besides, the inhibition in assay [5] is 1.13%. In addition, in assay [6], the RAM network inhibition is 2.39%.

Source of the values: PubChem BioAssay.
